Measured values from ChEMBL document CHEMBL1142136, “Contribution of target gene mutations and efflux to decreased susceptibility of Salmonella enterica serovar typhimurium to fluoroquinolones and other antimicrobials” (2007).

Assays:
Type in all cases: functional, Salmonella enterica subsp. enterica serovar Typhimurium
Salmonella typhimurium [1] = experiment: Antimicrobial activity against Salmonella enterica serovar Typhimurium S21
Procedure, shortened: (§1)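 MICs measured by broth microdilution on the Sensititre automated system and interpreted by CLSI broth microdilution standards. Ciprofloxacin was also tested by agar dilution, widening the range to 0.0075–128 μg/ml. Quality control strains were E. coli ATCC 25922 and 35218, E. faecalis ATCC 29212, S. aureus ATCC 29213 and P. aeruginosa ATCC 27853.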

Salmonella typhimurium [2] = experiment: Antimicrobial activity against Salmonella enterica serovar Typhimurium S21 gyrA+; procedure, shortened: as §1
Salmonella typhimurium [3] = experiment: Antimicrobial activity against Salmonella enterica serovar Typhimurium S21 acrAB::Kan
Procedure, shortened: (§2)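 MICs by automated broth microdilution panels, interpreted to CLSI broth microdilution standards. Ciprofloxacin additionally tested by agar dilution across 0.0075 to 128 μg/ml. Quality control strains: E. coli ATCC 25922 and 35218, Enterococcus faecalis ATCC 29212, S. aureus ATCC 29213, P. aeruginosa ATCC 27853. Test strains are kanamycin-marked deletion mutants of ground-beef isolate S21.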

Salmonella typhimurium [4] = experiment: Antimicrobial activity against Salmonella enterica serovar Typhimurium S21 tolC::Kan; procedure, shortened: as §2
Salmonella typhimurium [5] = experiment: Antimicrobial activity against Salmonella enterica serovar Typhimurium S21-1 GyrA S83F mutant; procedure, shortened: as §1
Salmonella typhimurium [6] = experiment: Antimicrobial activity against Salmonella enterica serovar Typhimurium S21-1 gyrA+; procedure, shortened: as §1
Salmonella typhimurium [7] = experiment: Antimicrobial activity against Salmonella enterica serovar Typhimurium GyrA S21-1 acrAB::Kan with GyrA S83F mutation; procedure, shortened: as §1
Salmonella typhimurium [8] = experiment: Antimicrobial activity against Salmonella enterica serovar Typhimurium S21-1 tolC::Kan with GyrA S83F mutation; procedure, shortened: as §1
Salmonella typhimurium [9] = experiment: Antimicrobial activity against Salmonella enterica serovar Typhimurium S21-2 with GyrA S83F, ParC S80I mutation; procedure, shortened: as §1
Salmonella typhimurium [10] = experiment: Antimicrobial activity against Salmonella enterica serovar Typhimurium S21-2 gyrA+ with ParC S80I mutation; procedure, shortened: as §1
Salmonella typhimurium [11] = experiment: Antimicrobial activity against Salmonella enterica serovar Typhimurium S21-2 acrAB::Kan with GyrA S83F, ParC S80I mutation; procedure, shortened: as §1
Salmonella typhimurium [12] = experiment: Antimicrobial activity against Salmonella enterica serovar Typhimurium S21-2 tolC::Kan with GyrA S83F, ParC S80I mutation; procedure, shortened: as §1
Salmonella typhimurium [13] = experiment: Antimicrobial activity against Salmonella enterica serovar Typhimurium S21-3 with GyrA S83F, ParC S80I mutation; procedure, shortened: as §1
Salmonella typhimurium [14] = experiment: Antimicrobial activity against Salmonella enterica serovar Typhimurium S21-3 gyrA+ with ParC S80I mutation; procedure, shortened: as §1
Salmonella typhimurium [15] = experiment: Antimicrobial activity against Salmonella enterica serovar Typhimurium S21-3 acrAB::Kan with GyrA S83F, ParC S80I mutation; procedure, shortened: as §1
Salmonella typhimurium [16] = experiment: Antimicrobial activity against Salmonella enterica serovar Typhimurium CHS14 gyrA+ with GyrA D87G mutation; procedure, shortened: as §1
Salmonella typhimurium [17] = experiment: Antimicrobial activity against Salmonella enterica serovar Typhimurium CHS14 acrAB::Kan with GyrA D87G mutation; procedure, shortened: as §1
Salmonella typhimurium [18] = experiment: Antimicrobial activity against Salmonella enterica serovar Typhimurium CHS14 tolC::Kan with GyrA D87G mutant; procedure, shortened: as §1
Salmonella typhimurium [19] = experiment: Antimicrobial activity against Salmonella enterica serovar Typhimurium CHS18 with GyrA S38F mutation; procedure, shortened: as §1
Salmonella typhimurium [20] = experiment: Antimicrobial activity against Salmonella enterica serovar Typhimurium CHS18 gyrA+ with GyrA S38F mutation; procedure, shortened: as §1
Salmonella typhimurium [21] = experiment: Antimicrobial activity against Salmonella enterica serovar Typhimurium CHS18 acrAB::Kan with GyrA S38F mutation; procedure, shortened: as §1
Salmonella typhimurium [22] = experiment: Antimicrobial activity against Salmonella enterica serovar Typhimurium CHS18 tolC::Kan with GyrA S38F mutation; procedure, shortened: as §1
Salmonella typhimurium [23] = experiment: Antimicrobial activity against Salmonella enterica serovar Typhimurium S21-4 acrAB::Kan with GyrA S83F, ParC S80I mutation; procedure, shortened: as §1
Salmonella typhimurium [24] = experiment: Antimicrobial activity against Salmonella enterica serovar Typhimurium S21-3 tolC::Kan with GyrA S83F, ParC S80I mutation; procedure, shortened: as §1
Salmonella typhimurium [25] = experiment: Antimicrobial activity against Salmonella enterica serovar Typhimurium S21-4 with GyrA S83F, ParC S80I mutation; procedure, shortened: as §1
Salmonella typhimurium [26] = experiment: Antimicrobial activity against Salmonella enterica serovar Typhimurium S21-4 gyrA+ with ParC S80I mutation; procedure, shortened: as §1
Salmonella typhimurium [27] = experiment: Antimicrobial activity against Salmonella enterica serovar Typhimurium S21-4 tolC::Kan with GyrA S83F, ParC S80I mutation; procedure, shortened: as §1
Salmonella typhimurium [28] = experiment: Antimicrobial activity against Salmonella enterica serovar Typhimurium CS1 with GyrA S83F, D87N, ParC S80I mutation; procedure, shortened: as §1
Salmonella typhimurium [29] = experiment: Antimicrobial activity against Salmonella enterica serovar Typhimurium CS1 gyrA+ with GyrA S83F, D87N, ParC S80I mutation; procedure, shortened: as §1
Salmonella typhimurium [30] = experiment: Antimicrobial activity against Salmonella enterica serovar Typhimurium CS1 acrAB::Kan with GyrA S83F, D87N, ParC S80I mutation; procedure, shortened: as §1
Salmonella typhimurium [31] = experiment: Antimicrobial activity against Salmonella enterica serovar Typhimurium CS1 tolC::Kan with GyrA S83F, D87N, ParC S80I mutation; procedure, shortened: as §1
Salmonella typhimurium [32] = experiment: Antimicrobial activity against Salmonella enterica serovar Typhimurium CS3 with GyrA S83F, D87N, ParC S80I mutation; procedure, shortened: as §1
Salmonella typhimurium [33] = experiment: Antimicrobial activity against Salmonella enterica serovar Typhimurium CS3 gyrA+ with GyrA S83F, D87N, ParC S80I mutation; procedure, shortened: as §1
Salmonella typhimurium [34] = experiment: Antimicrobial activity against Salmonella enterica serovar Typhimurium CS3 acrAB::Kan with GyrA S83F, D87N, ParC S80I mutation; procedure, shortened: as §1
Salmonella typhimurium [35] = experiment: Antimicrobial activity against Salmonella enterica serovar Typhimurium CS3 tolC::Kan with GyrA S83F, D87N, parC S80I mutation; procedure, shortened: as §1
Salmonella typhimurium [36] = experiment: Antimicrobial activity against Salmonella enterica serovar Typhimurium CS9 with GyrA S83F, D87N, ParC S80I mutation; procedure, shortened: as §1
Salmonella typhimurium [37] = experiment: Antimicrobial activity against Salmonella enterica serovar Typhimurium CS9 gyrA+ with GyrA S83F, D87N, ParC S80I mutation; procedure, shortened: as §1
Salmonella typhimurium [38] = experiment: Antimicrobial activity against Salmonella enterica serovar Typhimurium CS9 acrAB::Kan with GyrA S83F, D87N, ParC S80I mutation; procedure, shortened: as §1
Salmonella typhimurium [39] = experiment: Antimicrobial activity against Salmonella enterica serovar Typhimurium CS9 tolC::Kan with GyrA S83F, D87N, ParC S80I mutation; procedure, shortened: as §1
Salmonella typhimurium [40] = experiment: Antimicrobial activity against Salmonella enterica serovar Typhimurium CHS14 with GyrA D87G mutation; procedure, shortened: as §1
Salmonella typhimurium [41] = experiment: Antimicrobial activity against Salmonella enterica serovar Typhimurium CHS38 with GyrA D87G mutation; procedure, shortened: as §1
Salmonella typhimurium [42] = experiment: Antimicrobial activity against Salmonella enterica serovar Typhimurium CHS38 gyrA+ with GyrA D87G mutation; procedure, shortened: as §1
Salmonella typhimurium [43] = experiment: Antimicrobial activity against Salmonella enterica serovar Typhimurium CHS38 acrAB::Kan with GyrA D87G mutation; procedure, shortened: as §1
Salmonella typhimurium [44] = experiment: Antimicrobial activity against Salmonella enterica serovar Typhimurium CHS38 tolC::Kan with GyrA D87G mutation; procedure, shortened: as §1

Measured: MIC

CN1C[C@@H]2C[C@H]1CN2c1cc2c(cc1F)c(=O)c(C(=O)O)cn2C1CC1 [DANOFLOXACIN]
0.25 µg/mL: Salmonella typhimurium [15] | Salmonella typhimurium [23] | Salmonella typhimurium [24] | Salmonella typhimurium [27] | Salmonella typhimurium [40] | Salmonella typhimurium [41]
> 16 µg/mL: Salmonella typhimurium [13] | Salmonella typhimurium [25] | Salmonella typhimurium [28] | Salmonella typhimurium [32] | Salmonella typhimurium [36]
2 µg/mL: Salmonella typhimurium [14]
1 µg/mL: Salmonella typhimurium [10]
0.03 µg/mL: Salmonella typhimurium [1] | Salmonella typhimurium [2] | Salmonella typhimurium [6] | Salmonella typhimurium [16] | Salmonella typhimurium [17] | Salmonella typhimurium [18] | Salmonella typhimurium [21] | Salmonella typhimurium [43]
0.06 µg/mL: Salmonella typhimurium [7] | Salmonella typhimurium [8] | Salmonella typhimurium [20] | Salmonella typhimurium [22] | Salmonella typhimurium [29] | Salmonella typhimurium [33] | Salmonella typhimurium [37]
< 0.015 µg/mL: Salmonella typhimurium [3] | Salmonella typhimurium [4] | Salmonella typhimurium [42] | Salmonella typhimurium [44]
0.12 µg/mL: Salmonella typhimurium [11] | Salmonella typhimurium [12]
4 µg/mL: Salmonella typhimurium [9] | Salmonella typhimurium [26] | Salmonella typhimurium [30] | Salmonella typhimurium [31] | Salmonella typhimurium [34] | Salmonella typhimurium [35] | Salmonella typhimurium [38] | Salmonella typhimurium [39]
0.5 µg/mL: Salmonella typhimurium [5] | Salmonella typhimurium [19]

COc1c(N2CCNC(C)C2)c(F)cc2c(=O)c(C(=O)O)cn(C3CC3)c12 (stereo not drawn) [GATIFLOXACIN]
0.06 µg/mL: Salmonella typhimurium [11] | Salmonella typhimurium [12] | Salmonella typhimurium [15] | Salmonella typhimurium [20] | Salmonella typhimurium [23] | Salmonella typhimurium [24] | Salmonella typhimurium [27] | Salmonella typhimurium [29] | Salmonella typhimurium [33] | Salmonella typhimurium [37]
4 µg/mL: Salmonella typhimurium [28] | Salmonella typhimurium [32] | Salmonella typhimurium [36]
8 µg/mL: Salmonella typhimurium [13]
0.03 µg/mL: Salmonella typhimurium [1] | Salmonella typhimurium [2] | Salmonella typhimurium [6] | Salmonella typhimurium [7] | Salmonella typhimurium [8] | Salmonella typhimurium [16] | Salmonella typhimurium [22]
1 µg/mL: Salmonella typhimurium [9] | Salmonella typhimurium [14]
0.12 µg/mL: Salmonella typhimurium [21] | Salmonella typhimurium [41]
2 µg/mL: Salmonella typhimurium [26]
0.25 µg/mL: Salmonella typhimurium [10] | Salmonella typhimurium [19] | Salmonella typhimurium [40]
0.5 µg/mL: Salmonella typhimurium [5] | Salmonella typhimurium [30] | Salmonella typhimurium [31] | Salmonella typhimurium [34] | Salmonella typhimurium [35] | Salmonella typhimurium [38] | Salmonella typhimurium [39]
16 µg/mL: Salmonella typhimurium [25]
< 0.015 µg/mL: Salmonella typhimurium [3] | Salmonella typhimurium [4] | Salmonella typhimurium [17] | Salmonella typhimurium [18] | Salmonella typhimurium [42] | Salmonella typhimurium [43] | Salmonella typhimurium [44]
